Sampled rows, rich in hits. Any-hit rate of the full collection: about 2%.
S100A4 inh HTS – inhibitors of S100A4-myosin IIA peptide binding, primary screen, biochemical, fluorescence polarization, TAMRA-MyoIIA peptide. Protein S100-A4 (Homo sapiens), P26447. inhibition, % at 10.7 µM. hit rate 0.14% among 360,000;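 active = mean inhibition of at least 70% across replicates, with every replicate also reaching that level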
Target sequence (P26447 whole entry, looked up): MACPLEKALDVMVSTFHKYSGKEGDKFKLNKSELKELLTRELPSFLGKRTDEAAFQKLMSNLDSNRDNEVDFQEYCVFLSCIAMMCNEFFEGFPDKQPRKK
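System – human S100A4 monomer protein, biochemical binding assay · Buffer or medium – Calcium-containing HEPES buffer, pH 7.2 · Timing – 5 min between mix addition and reading · Also added – TAMRA-labelled myosin IIA heavy-chain peptide probe, 5 nM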
CAL PDZ FP-1 – CAL PDZ peptide-binding inhibitors, primary screen, biochemical, fluorescence polarization, Cer-tagged CAL PDZ, HTS. purified CAL PDZ, TMR-peptide fluorescence polarization, 1 h. inhibition, % at 20 µM. hit rate 0.02% among 330,000. AID 504414, 2011;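 active = highest replicate inhibition of at least 40%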;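 note: plate controls were DMSO neutral control wells for no effect and unlabeled competitor peptide control wells for full effect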
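Material: tagged CAL PDZ domain; buffer or medium: 25 mM sodium phosphate pH 7.4, 150 mM NaCl, TCEP, IgG, Thesit; compound dosing: single point, 20 µM; schedule: 1 h incubation at room temperature before polarization reading; measured by: FP readout, S and P plane fluorescence; read-out basis: percent inhibition from loss of millipolarization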
C2C12 statin – suppressors of statin myotoxicity in C2C12 myotubes, primary screen, cell-based, single point, plate reader; hit rate 0.78% among 330,000; C2C12 myotubes + simvastatin, ATP luminescence, 48 h; scaled: DMSO 0, geranylgeraniol control 100; rescue of ATP level, % at 7.49 µM; AID 602340, 2012;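 active = mean ATP rescue above about 67%, or every replicate alone reaching that limit, limit read from the data, passing the limit was not always enough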;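 note: myotubes were challenged with 10 µM simvastatin during compound exposure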
dFosB act-1 – activators of delta FosB homodimer, primary screen, biochemical, fluorescence polarization, TAMRA-CDK5 oligo, single point | purified delta FosB; percent of positive-control signal above neutral wells | activation, % at 25 µM | hit rate 0.99% among 340,000;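 active = mean activation above about 17%, with every replicate also reaching it, limit read from the data, passing the limit was not always enough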
Target sequence (P13346 whole entry, looked up): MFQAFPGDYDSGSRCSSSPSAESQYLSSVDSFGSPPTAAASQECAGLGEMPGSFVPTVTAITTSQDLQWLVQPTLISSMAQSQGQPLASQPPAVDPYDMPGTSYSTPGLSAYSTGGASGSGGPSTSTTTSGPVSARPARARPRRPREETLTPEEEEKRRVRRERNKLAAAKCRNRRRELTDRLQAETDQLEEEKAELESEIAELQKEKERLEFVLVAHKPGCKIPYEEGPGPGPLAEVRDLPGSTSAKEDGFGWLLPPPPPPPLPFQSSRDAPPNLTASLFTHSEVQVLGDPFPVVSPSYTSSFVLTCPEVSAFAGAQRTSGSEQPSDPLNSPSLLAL
CDK5 p35 inh – inhibitors of human CDK5/p35 kinase, primary screen, biochemical, single concentration. Cyclin-dependent kinase 5 (Homo sapiens) + Cyclin-dependent kinase 5 activator 1 (Homo …. Recombinant CDK5/p35, ADP-Glo luminescence, 60 min. inhibition, % at 10 µM. hit rate 0.01% among 330,000. AID 488839, 2010;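 active = highest replicate inhibition of at least 50% and at least 75% of replicates reaching 50%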;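 note: plate controls were DMSO neutral control for no effect and GW8510 at 10 µM for full effect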
CAL PDZ FP-2 – untagged CAL PDZ binding inhibitors, primary screen, biochemical, fluorescence polarization, HTS; hit rate 0.92% among 300,000; inhibition, % at 24.9 µM; purified CAL PDZ, TMR-peptide fluorescence polarization, 1 h;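 active = mean inhibition of at least 30% with at least half of replicates also reaching 30%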;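 note: 0% = DMSO neutral control and 100% = excess unlabeled competitor peptide PRC23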
dFosB act-2 – activators of mouse delta FosB DNA binding, confirmation, biochemical, fluorescence polarization, TAMRA-CDK5 oligo, cherry-picked samples; shares compounds with dFosB act-1; purified delta FosB; normalised: neutral wells 0, positive control 100; AID 588690, 2011; 2,400 tested, under 10 active; activation, % at 24.9 µM;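 active = highest replicate activation at or above 34% and every replicate reaching that threshold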;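 note: higher polarization means more probe DNA bound by delta FosB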
* hit, by the source's call.

What do the screens show for `CN1C(=O)/C(=C/c2ccccc2OCc2cccc(F)c2)N(C)C1=S`?
CAL PDZ FP-1: -2; C2C12 statin: -17; dFosB act-1: -8; CDK5 p35 inh: 1; CAL PDZ FP-2: -2

Results for O=C(N/N=C/c1ccncc1)c1ccc(NC(=O)c2ccc(Cl)cc2)cc1 ?
S100A4 inh HTS: 4; CAL PDZ FP-1: -7; dFosB act-1: 65*; CDK5 p35 inh: 0; dFosB act-2: -1

How did CC(/C=N/NC(=O)c1ccc(Cn2cc([N+](=O)[O-])cn2)o1)=C\c1ccccc1 do in these assays?
S100A4 inh HTS: 2; CAL PDZ FP-1: -4; dFosB act-1: 28*; CDK5 p35 inh: -1; CAL PDZ FP-2: -5; dFosB act-2: 4

What do the screens show for `CNc1c(NS(=O)(=O)c2ccc(OC)cc2)c(=O)oc2ccccc12`?
S100A4 inh HTS: 2; CAL PDZ FP-1: -1; C2C12 statin: 0; dFosB act-1: 31*; CDK5 p35 inh: -5; CAL PDZ FP-2: 3; dFosB act-2: -5

How did CC(=O)Nc1ccc(N2C(=O)c3ccc(C(=O)Nc4nnc(SCc5ccc(F)cc5)s4)cc3C2=O)cc1 do in these assays?
CAL PDZ FP-1: -4; C2C12 statin: -16; dFosB act-1: 56*; CDK5 p35 inh: 0; CAL PDZ FP-2: -10; dFosB act-2: 2

What do the screens show for `O=C(CCCC(=O)Nc1ccccc1Br)N/N=C/c1c(F)cccc1Cl`?
S100A4 inh HTS: 8; CAL PDZ FP-1: 0; C2C12 statin: -3; dFosB act-1: 27*; CDK5 p35 inh: -1; CAL PDZ FP-2: -5; dFosB act-2: 5

Results for Cc1nn(C(=O)CNC(=O)c2ccccc2)c(C)c1C ?
S100A4 inh HTS: -1; CAL PDZ FP-1: 1; dFosB act-1: 6; CDK5 p35 inh: 0; CAL PDZ FP-2: 1

How did COc1cccc2sc(N(CCN(C)C)C(=O)/C=C/c3cccs3)nc12 do in these assays?
S100A4 inh HTS: 1; CAL PDZ FP-1: -3; dFosB act-1: -6; CDK5 p35 inh: -2; CAL PDZ FP-2: -2

What do the screens show for `COc1cc(NC(=O)CSc2nc(C3CC3)nc3ccccc23)cc(OC)c1`?
S100A4 inh HTS: 1; CAL PDZ FP-1: -1; C2C12 statin: 6; dFosB act-1: 88*; CDK5 p35 inh: -1; CAL PDZ FP-2: -1; dFosB act-2: 4

Results for Cc1ccc2ccc(C(Nc3ccccc3)c3ccccc3)c(O)c2n1 (stereo not given) ?
S100A4 inh HTS: 2

Results for C[C@@H]1CN([C@H](C)CO)S(=O)(=O)c2ccc(Br)cc2O[C@@H]1CN(C)C(=O)CN1CCOCC1 ?
S100A4 inh HTS: 13; C2C12 statin: 20

How did OCCCCCN=c1cc(-c2ccccc2)oc2ccc(Cl)cc12 do in these assays?
CAL PDZ FP-1: -1; C2C12 statin: 24; dFosB act-1: 21*; CDK5 p35 inh: 2; CAL PDZ FP-2: -3; dFosB act-2: 4

What do the screens show for `CCN1C(=O)C2C(c3ccc(O)c(OC)c3)NC(C)(C(=O)OC)C2C1=O` (stereo not given)?
CAL PDZ FP-1: -1; C2C12 statin: -12; dFosB act-1: 3; CDK5 p35 inh: 0; CAL PDZ FP-2: -2

What do the screens show for `O=C(Nc1ccccc1Cl)N(Cc1nc2ccccc2c(=O)[nH]1)Cc1cccs1`?
CAL PDZ FP-1: -1; dFosB act-1: 33*; CDK5 p35 inh: 3; CAL PDZ FP-2: 1; dFosB act-2: 1

From PubChem BioAssay
